Test [1] deals with T1, Delta-type opioid receptor (Homo sapiens, UniProt P41143). Put plainly: Displacement of [3H]diprenorphine human delta opioid receptor expressed in CHO cell membranes after 1 hr by micro beta2 scintillation counting method. For orientation: Loss of bound radioactivity is the signal in a displacement assay; it reports binding, not function.
In test [2] the target is T2, Mu-type opioid receptor (Homo sapiens, UniProt P35372). Put plainly: Displacement of [3H]diprenorphine human MOR expressed in CHO cell membranes after 1 hr by micro beta2 scintillation counting method. The class given is cell-based.
T2 sequence (P35372 whole entry): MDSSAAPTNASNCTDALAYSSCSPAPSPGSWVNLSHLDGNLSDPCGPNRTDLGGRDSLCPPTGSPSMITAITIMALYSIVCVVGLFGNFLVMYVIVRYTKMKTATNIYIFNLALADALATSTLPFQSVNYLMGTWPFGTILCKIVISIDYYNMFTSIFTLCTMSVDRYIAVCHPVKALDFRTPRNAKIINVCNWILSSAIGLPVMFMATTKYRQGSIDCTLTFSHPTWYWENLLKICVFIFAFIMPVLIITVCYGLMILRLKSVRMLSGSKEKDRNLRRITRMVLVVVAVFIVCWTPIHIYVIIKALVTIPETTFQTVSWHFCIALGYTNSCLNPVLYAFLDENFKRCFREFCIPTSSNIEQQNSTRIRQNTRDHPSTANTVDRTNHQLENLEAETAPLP
For test [3], the target named is T3, Kappa-type opioid receptor (Homo sapiens, UniProt P41145). Put plainly: Displacement of [3H]diprenorphine human kappa opioid receptor expressed in CHO cell membranes after 1 hr by micro beta2 scintillation counting method. The essentials: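 Membranes (20–25 μg protein) from CHO cells expressing human DOR or KOR were incubated 1 h at rt with concentration curves of compound and fixed 3H-diprenorphine (1.2–4.6 nM). Incubations ended by rapid GF/B filtration, then scintillation counted. […] Ki from one-site competition fit using the radioligand KD measured in each cell line. Mean ± SEM, N = 3.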
T3 sequence (P41145 whole entry): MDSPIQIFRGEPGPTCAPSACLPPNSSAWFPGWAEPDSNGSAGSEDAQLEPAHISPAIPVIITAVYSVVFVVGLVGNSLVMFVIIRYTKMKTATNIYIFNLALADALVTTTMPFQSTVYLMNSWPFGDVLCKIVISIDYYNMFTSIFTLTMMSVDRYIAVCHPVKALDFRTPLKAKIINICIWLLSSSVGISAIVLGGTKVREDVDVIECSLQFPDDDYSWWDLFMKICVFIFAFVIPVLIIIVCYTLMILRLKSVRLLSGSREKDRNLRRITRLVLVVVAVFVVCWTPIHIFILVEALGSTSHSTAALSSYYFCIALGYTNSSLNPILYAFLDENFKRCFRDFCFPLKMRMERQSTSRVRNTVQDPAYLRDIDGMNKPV

The species entered for test [4] is Homo sapiens. Put plainly: Selectivity index, ratio of Ki for displacement of [3H]diprenorphine human mu opioid receptor expressed in CHO cell membranes to Ki for displacement of [3H]diprenorphine human delta opioid receptor expressed in CHO cell membranes.
Test [5] addresses T1, Delta-type opioid receptor. In words: Agonist activity at human DOR expressed in CHO cell membranes after 1 hr by [35S]GTPgammaS binding assay. The class given is functional. The essentials: (§1)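 Membranes (15 μg protein) from CHO cells stably expressing human DOR, MOR or KOR, grown in DMEM/F12 with 10% heat-inactivated FBS and G418 selection. Concentration curves of agonist incubated with 0.1 nM 35S-GTPγS for 1 h at 30 °C, then filtered and scintillation counted. […] EC50 and Emax from 3-parameter fit, Hill slope fixed at 1. Mean ± SEM, N = 3.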

Test [6] addresses T1, Delta-type opioid receptor. In words: Agonist activity at human DOR expressed in CHO cell membranes after 1 hr by [35S]GTPgammaS binding assay relative to SNC80. Type of test: functional. The gist of the method:
as §1

In test [7] the target is T2, Mu-type opioid receptor. In words: Agonist activity at human MOR expressed in CHO cell membranes after 1 hr by [35S]GTPgammaS binding assay. Type of test: functional. The gist of the method: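 Membranes (15 μg protein) from CHO cells stably expressing human DOR, MOR or KOR, grown in DMEM/F12 with 10% heat-inactivated FBS and G418 selection. Concentration curves of agonist incubated with 0.1 nM 35S-GTPγS for 1 h at 30 °C, then filtered and scintillation counted. EC50 and Emax from 3-parameter fit, Hill slope fixed at 1. Mean ± SEM, N = 3.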
(Binding of GTPγS marks nucleotide exchange on a G protein.)

The target of test [8] is T2, Mu-type opioid receptor. Put plainly: Agonist activity at human MOR expressed in CHO cell membranes after 1 hr by [35S]GTPgammaS binding assay relative to DAMGO. Type of test: functional. The gist of the method:
as §1

The target of test [9] is T3, Kappa-type opioid receptor. Put plainly: Agonist activity at human KOR expressed in CHO cell membranes after 1 hr by [35S]GTPgammaS binding assay. Type of test: functional. The gist of the method: as §1
Test [10] concerns the target T3, Kappa-type opioid receptor. In words: Agonist activity at human KOR expressed in CHO cell membranes after 1 hr by [35S]GTPgammaS binding assay relative to U50,488. Type of test: functional. The gist of the method: as §1

T1 sequence (P41143 whole entry): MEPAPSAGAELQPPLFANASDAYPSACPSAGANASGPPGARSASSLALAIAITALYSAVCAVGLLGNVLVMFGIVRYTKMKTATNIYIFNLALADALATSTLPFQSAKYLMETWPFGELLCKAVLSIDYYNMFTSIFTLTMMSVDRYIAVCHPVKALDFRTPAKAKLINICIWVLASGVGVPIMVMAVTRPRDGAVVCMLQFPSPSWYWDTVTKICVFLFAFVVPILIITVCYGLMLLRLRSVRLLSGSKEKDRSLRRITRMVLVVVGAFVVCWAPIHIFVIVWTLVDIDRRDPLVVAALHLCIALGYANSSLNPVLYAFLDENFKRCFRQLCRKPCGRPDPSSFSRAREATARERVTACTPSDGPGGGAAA

What is called Ki is the equilibrium dissociation constant of an inhibitor or competing ligand from its target. A word on the EC50: it is the midpoint of the concentration-response curve. Usually Emax stands for the maximal effect, on the per cent scale that the assay sets. Regarding `Cc1cc(=O)oc2ccc(N3C(=O)C4=C(SC[C@@H](NC(=O)[C@@H](N)Cc5ccc(O)cc5)C(=O)NCC(=O)N[C@@H](Cc5ccccc5)C(=O)NNC(=O)[C@H](Cc5ccccc5)NC(=O)CNC(=O)[C@H](NC(=O)[C@@H](N)Cc5ccc(O)cc5)CS4)C3=O)cc12`, the results for the Ki in test [1], in test [2] and in test [3] were 120 nM, 790 nM and greater than 3.33 µM, respectively. In addition, in test [4], the Ratio Ki fell in the range of 5 to 8. In addition, the values for the EC50 in test [5], in [7] and in test [9] were 190 nM, 290 nM and 4100 nM, respectively. Moreover, the maximum response (Emax) in [6] is 55%; in test [8] it was 80%; in test [10], 50%.

As to `CN(C)c1cccc2c(S(=O)(=O)NCCN3C(=O)C4=C(SC[C@@H](NC(=O)[C@@H](N)Cc5ccc(O)cc5)C(=O)NCC(=O)N[C@@H](Cc5ccccc5)C(=O)NNC(=O)[C@H](Cc5ccccc5)NC(=O)CNC(=O)[C@H](NC(=O)[C@@H](N)Cc5ccc(O)cc5)CS4)C3=O)cccc12`, the inhibitory constant (Ki) in [1] is 15 nM; in [2], 91 nM; in test [3] it was greater than 3.33 µM. The Ratio Ki in test [4] lay in the range of 5 to 8. For the same compound, the EC50 is 40 nM in [5], 21 nM in test [7] and 460 nM in test [9]. The figures for the maximum response (Emax) in [6], in test [8] and in [10] were 47%, 79% and 46%, respectively.

In the case of `Cc1cc(=O)oc2cc(NC(=O)CCN3C(=O)C4=C(SC[C@@H](NC(=O)[C@@H](N)Cc5ccc(O)cc5)C(=O)NCC(=O)N[C@@H](Cc5ccccc5)C(=O)NNC(=O)[C@H](Cc5ccccc5)NC(=O)CNC(=O)[C@H](NC(=O)[C@@H](N)Cc5ccc(O)cc5)CS4)C3=O)ccc12`, the Ki is 98 nM in test [1], 510 nM in [2] and greater than 3.33 µM in test [3]. Further, the Ratio Ki in test [4] is 5 to 8. The 50% effective concentration (EC50) was determined as 250 nM in [5], 270 nM in [7] and 1000 nM in [9]. The Emax in test [6] stood at 62%; in test [8], 120%; in [10] it was 60%.

The values are drawn from ChEMBL document CHEMBL4613286, “Developing Cyclic Opioid Analogues: Fluorescently Labeled Bioconjugates of Biphalin” (ACS Med Chem Lett, 2020).
